High-throughput results deposited in PubChem by several laboratories.
The full list was thinned out, with hits kept by preference.
Hsp70 activator: switches on Hsp70 transcription. AID 1203. 200,000 tested, 0.04% active. activation, % at 10 µM. HeLa Hsp70 promoter luciferase reporter, luminescence; scaled: vehicle 0, proteasome-inhibitor control 100%;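 active means activation above the mean across all tested compounds plus 3 SD, cutoff set per campaign, cut at about 5.5% in these data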;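 further: 100% = MG132 at 30 µM as the positive control and 0% = DMSO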
HSF1 activator: increases HSF-1 driven luciferase reporter signal | NIH3T3-HGL HSF-1 luciferase reporter, MG132, 8 h; 100% = twice DMSO control signal | activation, % at 9 µM | 300,000 tested, 1.7% active;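 active means mean replicate activation of at least 50% with a set share of replicates each reaching 50%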;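 further: 0% = median of the neutral control wells and 100% = twice that signal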
T cruzi inh: T. cruzi replication inhibition. T. cruzi beta-gal in NIH3T3, luminescence, 90 h. 300,000 tested, 1.4% active. inhibition, % (no concentration beside the values);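 active means mean inhibition across valid replicates above about 55%, limit read from the data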;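 further: signal also drops with host cell toxicity which is not excluded here; 0% = plate median of DMSO wells and 100% = zero luminescence signal; higher percent means less beta-gal luminescence so fewer parasites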
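Material: NIH/3T3 host cells with β-galactosidase reporter T. cruzi; Input: 5,000 host fibroblasts per well; Medium: DMEM, 2% fetal bovine serum; Compound: 50 nL DMSO compound solution per well; Schedule: 3 h host attachment, then at least 90 h co-culture; Detection: luminescent β-galactosidase signal after 60 min lysis.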
L major viab: reduces viability of Leishmania major promastigotes | resazurin fluorescence viability | inhibition, % at 10 µM | 200,000 tested, 9% active; in the data active means inhibition above about 50%;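 further: promastigotes grown with compound for 44 hours at 28 °C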
HSF1 inh: HSF1 inhibition | activity change, negative = inhibition, % at 7.5 µM (by protocol) | 300,000 tested, 0.77% active | NIH3T3-HGL HSE-luciferase, MG132-induced, luminescence 8 h; hits give low values;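 active means more than half of replicate wells show activity change below -50%, luminescence cut by over half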;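 further: luciferase reports HSF-1 transcriptional activity via heat shock element; 0% = median of DMSO wells and -100% = zero luminescence signal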
Numbers without * were called inactive; ? = inconclusive; . = not tested or not shown.

SMILES	Hsp70 activator	HSF1 activator	T cruzi inh	L major viab	HSF1 inh
COc1cc2cc(C(c3nnnn3C3CCCC3)N3CCc4ccccc43)c(=O)[nH]c2cc1OC (stereo not given)	0	-9	12	-4	9
COCCCNC(=O)C1CCN(C(=O)c2cc3sccc3n2Cc2ccc(F)cc2)CC1	0	1	0	14	6
Cc1[nH]c2ccccc2c1/C=N/Nc1ccc([N+](=O)[O-])cc1S(=O)(=O)Nc1ccc(Cl)cc1	0	36	2	95*	10
CCOC(=O)Cn1c(S(=O)(=O)Cc2ccc(F)cc2)nc(-c2ccccc2)c1-c1ccccc1	0	89*	14	10	40
O=C(Nc1ncccn1)C1c2ccccc2Oc2ccccc21	0	-12	0	55*	-4
Cn1c(=O)oc2cc(S(=O)(=O)N3CCN(Cc4ccc5c(c4)OCO5)CC3)ccc21	0	-7	3	76*	-4
NC1=NC(=O)/C(=C\c2cccnc2)S1	0	-19	2	0	-16
CCN(CC)S(=O)(=O)c1cc(NC(=O)C2=COCCO2)ccc1Cl	.	-3	4	.	-3
COc1ccc(/C=N/OC(=O)Nc2ccccc2OC)cc1	0	48	17	7	25
COc1cc(C(=O)NC2=C(C#N)CCC2)cc(OC)c1OC	0	6	6	1	-6
CCCCC(c1nnnn1Cc1ccco1)N1CCN(C(=O)c2ccco2)CC1 (stereo not given)	0	-14	6	59*	-3
Cc1ccc(S(=O)(=O)c2nc(NN(C)C)sc2Cl)cc1	0	4	21	8	-3
Brc1ccc(OCCCN2CCOCC2)cc1	0	-10	8	95*	3
COc1cccc(/C=N\NC(=O)c2ccc(Cn3cc(Br)c([N+](=O)[O-])n3)o2)c1O	0	31	64*	100*	3
Cc1ccc(N=Cc2cc(Cl)cc(Cl)c2O)nc1	0	-6	-5	-10	-10
Cc1ccc(-c2nnc(NC(=O)c3ccc([N+](=O)[O-])o3)o2)c(C)c1	.	-4	49	.	-4
Cn1c(CCN2CCN(c3ccc(F)cc3)CC2)nc2cc(NC(=O)c3ccco3)ccc21	0	8	2	9	4
CCn1ncc(Br)c1C(=O)Nc1ccccc1C(F)(F)F	.	19	-20	.	-4
COc1cccc(CC2CC(=O)N(CCc3ccc4c(c3)OCO4)C2=O)c1 (stereo not given)	0	-15	17	1	6
O=C1C2C(c3ccccc3)CC=CC2[C@H](c2ccc(C(F)(F)F)cc2)N1Cc1ccccc1 (stereo not given in full)	.	-16	36	.	-1
Cc1ccc(CS(=O)(=O)c2ncc(Cl)c(C(=O)Nc3nnc(C(C)C)s3)n2)cc1	.	-76	-9	.	-71*
COc1ccc(C/C(N)=N/OC(=O)c2cccc([N+](=O)[O-])c2)cc1	0	1	9	63*	2
O=C(CN1CCC(C(=O)c2ccc(F)cc2)CC1)Nc1ccccc1Cl	.	13	16	.	-4
Cc1ccc(N(CC(=O)NCc2ccco2)C(=O)CCC(=O)Nc2nccs2)cc1	.	-25	-4	.	-2
CN=C(Nc1ccc(C)c(C)c1)SC1CC(=O)N(c2ccc(OC)cc2)C1=O (stereo not given)	0	-6	16	74*	-9
SMILES	Hsp70 activator	HSF1 activator	T cruzi inh	L major viab	HSF1 inh
O=C(Nc1nnc(Cc2ccccc2)s1)Nc1ccccc1F	.	4	0	.	8
O=C1c2ccccc2C(=O)c2c1cccc2N(CCO)CCO	.	8	-13	.	-2
O=C(Nc1ccc2oc(-c3ccccc3)nc2c1)c1cccs1	0	93*	-3	-4	44
O=C(NCc1cccc(C(F)(F)F)c1)c1ccc2c(c1)OCO2	.	3	1	.	-3
N#CC1=C(N)OC2=C(C(=O)CC(c3ccccc3)C2)C1c1cccnc1 (stereo not given)	-1	14	55*	93*	7
CC(=O)c1sc(Nc2cccc(C)c2)nc1C	0	49	12	11	25
Cc1ccc(-c2[nH]nc(N)c2N=Nc2cccc(Cl)c2C)cc1	0	.	.	23	.
COc1ccc(C2(CNC(=O)c3cc([N+](=O)[O-])cc([N+](=O)[O-])c3)CCCC2)cc1OC	0	-24	42	100*	-1
O=C(Cc1cccc2ccccc12)Nc1ccc(N2CCOCC2)cc1	0	9	-1	0	-5
Cc1cc(C(=O)NC(=S)Nc2cccc(NC(=O)C(C)C)c2)ccc1[N+](=O)[O-]	0	-18	2	82*	-12
O=C(NCc1nnc(SCc2ccccc2)n1-c1ccc(F)cc1)C12CC3CC(CC(C3)C1)C2	0	16	41	22	5
CC(C)(C)CC(C)(C)N=C1NS(=O)(=O)c2cc([N+](=O)[O-])ccc21	1	6	?	100*	-2
COc1ccc(CC(=O)N2CCN(c3cccc(C)c3C)CC2)cc1	.	9	-9	.	8
CC1(C(=O)OCC(=O)Nc2ccc3ccccc3c2)CC1(Cl)Cl (stereo not given)	0	66*	2	10	29
Cc1ccn2c(NC3CCCC3)c(-c3ccncc3)nc2c1	0	-12	36	89*	2
Cc1sc(NC(=O)CSc2nnc(-c3ccccc3)o2)c(C#N)c1C	0	43	-1	-1	27
Cc1ccc(O)c(/C=N/NC(=O)CN2CCCC2)c1	.	-87	-3	.	-85*
O=C1/C(=C/c2ccco2)CCC1C1CCCC1 (stereo not given)	0	61*	-9	1	42
Cc1cccc([C@@H]2C[C@H]3CN(Cc4cccc(Cl)c4)C(=O)[C@]34CCCN24)n1	0	-24	35	9	-8
CS(=O)(=O)N(CC(=O)NCCSCc1cccc(Cl)c1)c1ccccc1F	.	16	18	.	-3
COc1ccc(S(=O)(=O)Nc2ccccc2OC)cc1NC(=O)Cc1cccs1	0	3	6	100*	-1
COc1ccc(-c2coc3cc(O)cc(O)c3c2=O)cc1	0	38	4	-5	28
O=C(Nc1ccccc1)OCCOc1ccc(Br)cc1	.	-28	-4	.	-8
CCCCCCc1nc2ccccc2c(=O)n1NC(=O)c1c(O)c2c(n(CC(C)C)c1=O)CCCC2	0	32	?	54*	7
O=C(O)c1ccc(S(=O)(=O)Nc2ccc(O)c(Sc3nc4ccccc4s3)c2)cc1	0	18	-9	-7	-3
O=C1NC(c2ccc3c(c2)OCO3)Nc2ccccc21 (stereo not given)	0	48	2	1	10
O=[N+]([O-])c1c(Nc2ccccn2)cc(Cl)c2nonc12	.	163*	60*	.	98
